The source made the active and inactive calls. The calls are words filed in the database; no cut-off is given here.
Columns and labels:
[1] = tested on: RAW264.7; assay: Antiinflammatory activity in mouse RAW264.7 cells assessed as inhibition of LPS-stimulated TNF-alpha mRNA expression at 0.1 to 100 uM after 24 hrs by RT-qPCR analysis; format: functional, cell-based
Summary of the method: (§1)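 RAW 264.7 cells grown in DMEM with 10% heat-inactivated FBS and 1% penicillin-streptomycin at 37 °C, 5% CO2. Plated at 3 × 10^5 cells/mL in six-well plates, left 24 h. Then given 0.1 μg/mL LPS with or without test compound (0.1–100 μM) for 24 h. mRNA quantified by RT-qPCR after RNA extraction, normalized to 18s mRNA and expressed as ratio to DMSO. SB203580 (10 μM) served as reference. Mean ± SD of three independent experiments.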

[2] = tested on: RAW264.7; assay: Cytotoxicity against mouse RAW264.7 cells; format: cell-based; conditions: for Activity: mouse, raw264.7
[3] = tested on: RAW264.7; assay: Antiinflammatory activity in mouse RAW264.7 cells assessed as inhibition of LPS-stimulated IL-6 mRNA expression at 10 uM after 24 hrs by RT-qPCR analysis relative to control; format: functional; conditions: RAW264.7, 24 h; summary of the method: as §1
[4] = tested on: RAW264.7; assay: Antiinflammatory activity in mouse RAW264.7 cells assessed as inhibition of LPS-stimulated IL-6 mRNA expression after 24 hrs by RT-qPCR analysis; format: functional, cell-based; conditions: for IC50: RAW264.7, 24 h; summary of the method: as §1
[5] = tested on: RAW264.7; assay: Antiinflammatory activity in mouse RAW264.7 cells assessed as inhibition of LPS-stimulated COX-2 mRNA expression at 0.1 to 100 uM after 24 hrs by RT-qPCR analysis; format: functional, cell-based; summary of the method: as §1

SMILES | inhibition [1] | Activity [2] | inhibition at 10 µM [3] [%] | inhibition [4] | IC50 [4] [µM] | inhibition [5] | IC50 ([2]; Mus musculus, RAW264.7) [µM]
CC(=O)O[C@H]1CC[C@@]2(C)C(=O)[C@@H]1[C@H](O)C=C1[C@@H]3CC[C@H]([C@H](C)CCC=C(C)C)[C@@]3(C)CC[C@@H]12 | inactive | Non-toxic | 69 | Dose-dependent effect | 5 | inactive | –
CC(C)=CCC[C@@H](C)[C@H]1CC[C@H]2C3=C[C@@H](O)[C@H]4C(=O)[C@](C)(CC[C@@H]4O)[C@H]3CC[C@]12C | – | – | – | – | – | – | 65
C[S+]([O-])c1ccc(-c2nc(-c3ccc(F)cc3)c(-c3ccncc3)[nH]2)cc1 (centres undefined) [SB-203580] | – | – | 53 | – | – | – | –
C=C(CC[C@@H](C)[C@H]1[C@H](O)C[C@H]2[C@@H]3CC=C4C[C@@H](O)CC[C@]4(C)[C@H]3CC[C@]12C)C(C)C | inactive | Non-toxic | 67 | Dose-dependent effect | 5.2 | inactive | –

Source: ChEMBL document CHEMBL3576870, “Monanchosterols A and B, bioactive bicyclo[4.3.1]steroids from a Korean sponge Monanchora sp” (J Nat Prod, 2015)
